According to ChEMBL document CHEMBL1154040, “Synthesis and evaluation of novel F-18 labeled fluoroarylvaline derivatives: potential PET imaging agents for tumor detection” (Bioorg Med Chem Lett, 2009):

How the values were obtained:
Spleen = assay: Biodistribution in S180 tumor-bearing KM mouse spleen assessed per gram of tissue at 240 to 370 kBq, iv after 15 mins; type: ADME, organism-based; conditions: in vivo, 0.25 h
Muscle tissue [1] = assay: Biodistribution in S180 tumor-bearing KM mouse muscle assessed per gram of tissue at 240 to 370 kBq, iv after 60 mins; type: ADME, organism-based; conditions: in vivo, 1 h
Muscle tissue [2] = assay: Biodistribution in S180 tumor-bearing KM mouse muscle assessed per gram of tissue at 240 to 370 kBq, iv after 5 mins; type: ADME, organism-based; conditions: in vivo
Femur [3] = assay: Biodistribution in S180 tumor-bearing KM mouse femur assessed per gram of tissue at 240 to 370 kBq, iv after 120 mins; type: ADME, organism-based; conditions: in vivo, 2 h
Procedure, shortened: (§1)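 Female KM mice (20 ± 2 g) were used 14–18 days after inoculation of 5 × 10^6 S 180 tumor cells. The ¹⁸F tracer in saline was injected into the tail vein of awake mice. Mice were killed at 5, 15, 30, 60 or 120 min, and the femur was removed, weighed and gamma-counted. Results are background-corrected %ID/g, mean ± SD, n = 4.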

Femur [4] = assay: Biodistribution in S180 tumor-bearing KM mouse femur assessed per gram of tissue at 240 to 370 kBq, iv after 60 mins; type: ADME, organism-based; conditions: in vivo, 1 h; procedure, shortened: as §1
Femur [5] = assay: Biodistribution in S180 tumor-bearing KM mouse femur assessed per gram of tissue at 240 to 370 kBq, iv after 30 mins; type: ADME, organism-based; conditions: in vivo, 0.5 h; procedure, shortened: as §1
Femur [6] = assay: Biodistribution in S180 tumor-bearing KM mouse femur assessed per gram of tissue at 240 to 370 kBq, iv after 15 mins; type: ADME, organism-based; conditions: in vivo, 0.25 h; procedure, shortened: as §1
Femur [7] = assay: Biodistribution in S180 tumor-bearing KM mouse femur assessed per gram of tissue at 240 to 370 kBq, iv after 5 mins; type: ADME, organism-based; conditions: in vivo; procedure, shortened: as §1
Kidney [8] = assay: Biodistribution in S180 tumor-bearing KM mouse kidney assessed per gram of tissue at 240 to 370 kBq, iv after 60 mins; type: ADME, organism-based; conditions: in vivo, 1 h
Kidney [9] = assay: Biodistribution in S180 tumor-bearing KM mouse kidney assessed per gram of tissue at 240 to 370 kBq, iv after 30 mins; type: ADME, organism-based; conditions: in vivo, 0.5 h
Lung [10] = assay: Biodistribution in S180 tumor-bearing KM mouse lung assessed per gram of tissue at 240 to 370 kBq, iv after 120 mins; type: ADME, organism-based; conditions: in vivo, 2 h
Lung [11] = assay: Biodistribution in S180 tumor-bearing KM mouse lung assessed per gram of tissue at 240 to 370 kBq, iv after 15 mins; type: ADME, organism-based; conditions: in vivo, 0.25 h
Liver = assay: Biodistribution in S180 tumor-bearing KM mouse liver assessed per gram of tissue at 240 to 370 kBq, iv after 30 mins; type: ADME, organism-based; conditions: in vivo, 0.5 h
Blood = assay: Stability in tumor bearing KM mouse blood after 30 mins at 4 MBq, iv; type: ADME, tissue-based; conditions: 0.5 h
Procedure, shortened: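 Blood from tumor-bearing mice was collected after tracer injection and centrifuged at once for 5 min at 13,200 rpm. Supernatants from both centrifugation steps were combined, loaded onto a C18 Sep-Pak cartridge, washed with 2 ml water, then eluted.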

Brain = assay: Biodistribution in S180 tumor-bearing KM mouse brain assessed per gram of tissue at 240 to 370 kBq, iv after 120 mins; type: ADME, organism-based; conditions: in vivo, 2 h
[12] = Biodistribution in S180 tumor present in KM mouse assessed per gram of tissue at 240 to 370 kBq, iv after 15 mins; type: ADME, organism-based, Neoplasm; conditions: in vivo, 0.25 h
[13] = Biodistribution in S180 tumor present in KM mouse assessed per gram of tissue at 240 to 370 kBq, iv after 30 mins; type: ADME, organism-based, Neoplasm; conditions: in vivo, 0.5 h
[14] = Ratio of drug level in S180 tumor to blood in KM mouse at 240 to 370 kBq, iv after 30mins; type: ADME, organism-based; conditions: tumour, 0.5 h
[15] = Ratio of drug level in S180 tumor to brain KM mouse at 240 to 370 kBq, iv after 5 mins; type: ADME, organism-based; conditions: in vivo
[16] = Ratio of drug level in S180 tumor to brain KM mouse at 240 to 370 kBq, iv after 30 mins; type: ADME, organism-based; conditions: in vivo, 0.5 h
[17] = Ratio of drug level in S180 tumor to muscleKM mouse at 240 to 370 kBq, iv after 15 mins; type: ADME, organism-based, KM; conditions: in vivo, 0.25 h
[18] = Ratio of drug level in S180 tumor to muscleKM mouse at 240 to 370 kBq, iv after 30 mins; type: ADME, organism-based, KM; conditions: in vivo, 0.5 h
[19] = Ratio of drug level in S180 tumor to muscleKM mouse at 240 to 370 kBq, iv after 120 mins; type: ADME, organism-based, KM; conditions: in vivo, 2 h

Row | Drug uptake (Spleen) [%ID] | Drug uptake (Muscle tissue [1]) [%ID] | Drug uptake (Muscle tissue [2]) [%ID] | Drug uptake (Femur [3]) [%ID] | Drug uptake (Femur [4]) [%ID] | Drug uptake (Femur [5]) [%ID] | Drug uptake (Femur [6]) [%ID] | Drug uptake (Kidney [8]) [%ID] | Drug uptake (Kidney [9]) [%ID] | Drug uptake (Lung [10]) [%ID] | Drug uptake (Lung [11]) [%ID] | Drug uptake (Liver) [%ID] | Drug uptake (Brain) [%ID] | Drug uptake [12] [%ID] | Drug uptake [13] [%ID] | tumor/brain ratio [15] | tumor/brain ratio [16] | tumor/muscle ratio [17] | tumor/muscle ratio [18] | tumor/muscle ratio [19] | Compound | other results
1 | 1.13 | 0.69 | 1.43 | 2.01 | 2.09 | 2.11 | 2.23 | 0.35 | 3.8 | 0.25 | 2.57 | 3.66 | 0.12 | 2.06 | 1.97 | 2.79 | 7.06 | 1.48 | 2.41 | 0.54 | COC(=O)[C@@H](NC(=O)c1ccc([N+](=O)[O-])cc1[18F])C(C)C | Drug uptake (Femur [7]): 1.6 %ID; Stability (Blood): Stable; tumor/blood ratio [14]: 2.91
2 | 0.95 | 0.97 | 1.56 | – | – | – | – | 0.54 | 0.61 | 0.52 | 0.77 | 0.23 | 1.28 | 1.56 | 1.86 | 0.53 | 0.61 | 1.37 | 1.75 | 2.2 | OC[C@H]1O[C@@H](O)[C@H]([18F])[C@@H](O)[C@@H]1O [FLUDEOXYGLUCOSE-F18] | –
3 | 0.6 | 0.15 | 0.99 | 2.15 | 2.47 | 3.38 | 4.02 | 0.45 | 1.36 | 0.57 | 2.01 | 1.59 | 0.01 | 0.91 | 0.56 | 9.38 | 13.3 | 1.95 | 2.62 | 0.66 | CC(C)[C@H](NC(=O)c1ccc([N+](=O)[O-])cc1[18F])C(=O)O | Drug uptake (Femur [7]): 3.61 %ID; Stability (Blood): Stable; tumor/blood ratio [14]: 2.32
